One block for each compound: values may come before it.
Experiments:
[1] = Selectivity ratio of IC50 for CYP2D6 in human liver microsomes to IC50 for CYP26A1 in human MCF7 cell microsomes
CYP2C9 = CYP2C9 (Homo sapiens, UniProt P11712); experiment: Inhibition of CYP2C9 in human liver microsomes at 0.4 uM; format: ADME, Microsome
[2] = Selectivity ratio of IC50 for CYP1A2 in human liver microsomes to IC50 for CYP26A1 in human MCF7 cell microsomes
Cytochrome P450 2C19 = Cytochrome P450 2C19 (Homo sapiens, UniProt P33261); experiment: Inhibition of CYP2C19 in human liver microsomes; format: ADME, Microsome
Cytochrome P450 2C9 = Cytochrome P450 2C9 (Homo sapiens, UniProt P11712); experiment: Inhibition of CYP2C9 in human liver microsomes; format: ADME, Microsome
[3] = Selectivity ratio of IC50 for CYP2C9 in human liver microsomes to IC50 for CYP26A1 in human MCF7 cell microsomes
CYP3A4 = CYP3A4 (Homo sapiens, UniProt P08684); experiment: Inhibition of CYP3A4 in human liver microsomes at 0.4 uM; format: ADME, Microsome
Cytochrome P450 3A4 = Cytochrome P450 3A4 (Homo sapiens, UniProt P08684); experiment: Inhibition of CYP3A4 in human liver microsomes; format: ADME, Microsome
CYP2D6 = CYP2D6 (Homo sapiens, UniProt P10635); experiment: Inhibition of CYP2D6 in human liver microsomes at 0.4 uM; format: ADME, Microsome
CYP1A2 = biological target: T1, CYP1A2 (Homo sapiens, UniProt P05177); experiment: Inhibition of CYP1A2 in human liver microsomes at 0.4 uM; format: ADME, Microsome
T1 sequence (P05177 whole entry): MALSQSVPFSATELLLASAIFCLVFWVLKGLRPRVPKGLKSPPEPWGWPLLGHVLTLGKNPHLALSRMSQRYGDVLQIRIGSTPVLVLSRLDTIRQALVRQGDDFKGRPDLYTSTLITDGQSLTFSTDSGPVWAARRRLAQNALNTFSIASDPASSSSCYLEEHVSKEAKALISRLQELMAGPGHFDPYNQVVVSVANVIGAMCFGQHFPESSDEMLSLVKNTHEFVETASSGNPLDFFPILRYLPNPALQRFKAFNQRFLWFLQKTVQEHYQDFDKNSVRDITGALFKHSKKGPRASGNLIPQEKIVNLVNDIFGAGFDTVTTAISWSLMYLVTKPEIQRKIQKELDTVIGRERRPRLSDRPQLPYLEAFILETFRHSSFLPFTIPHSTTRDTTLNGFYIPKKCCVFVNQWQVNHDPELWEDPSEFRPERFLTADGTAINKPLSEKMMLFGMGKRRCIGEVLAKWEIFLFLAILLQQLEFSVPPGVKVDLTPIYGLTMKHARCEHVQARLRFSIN

CYP2C19 = CYP2C19 (Homo sapiens, UniProt P33261); experiment: Inhibition of CYP2C19 in human liver microsomes at 0.4 uM; format: ADME, Microsome
Cytochrome P450 2D6 = Cytochrome P450 2D6 (Homo sapiens, UniProt P10635); experiment: Inhibition of CYP2D6 in human liver microsomes; format: ADME, Microsome
[4] = Selectivity ratio of IC50 for CYP3A4 in human liver microsomes to IC50 for CYP26A1 in human MCF7 cell microsomes
Cytochrome P450 26A1 = biological target: T2, Cytochrome P450 26A1 (Homo sapiens, UniProt O43174); experiment: Inhibition of CYP26A1 in human MCF7 cell microsomes using [3H]ATRA as substrate after 1 hr by scintillation counter analysis; set-up: species or system Microsome
T2 sequence (O43174 whole entry): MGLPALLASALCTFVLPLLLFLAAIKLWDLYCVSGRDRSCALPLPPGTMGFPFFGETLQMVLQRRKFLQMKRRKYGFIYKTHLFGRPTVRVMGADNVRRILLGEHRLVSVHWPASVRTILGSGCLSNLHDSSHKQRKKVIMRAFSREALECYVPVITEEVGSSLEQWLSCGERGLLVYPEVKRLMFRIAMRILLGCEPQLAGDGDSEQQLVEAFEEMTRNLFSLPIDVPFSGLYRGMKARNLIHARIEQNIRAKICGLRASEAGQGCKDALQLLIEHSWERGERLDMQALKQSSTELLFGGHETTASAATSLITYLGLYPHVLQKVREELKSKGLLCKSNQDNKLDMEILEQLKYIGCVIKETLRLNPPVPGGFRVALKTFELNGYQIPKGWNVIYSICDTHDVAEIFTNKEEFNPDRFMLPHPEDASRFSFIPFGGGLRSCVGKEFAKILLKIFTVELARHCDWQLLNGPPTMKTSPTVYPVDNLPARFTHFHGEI
Outline: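 MCF-7 cells (RPMI 1640, 10% FCS, 2 mM L-glutamine, 37 °C, 5% CO₂) pretreated 24 h with 1 µM RA to induce CYP26; microsomes by differential centrifugation, activity normalised by cytochrome c reductase. 50 µg microsomal protein, 2 mM NADPH, 10 nM ATRA plus 0.1 µCi ³H-ATRA, pH 7.4 Tris/KCl/MgCl₂/BSA, inhibitor 1–1000 nM, 1 h 37 °C; acetonitrile quench, C18 HPLC, flow scintillation; inhibition from metabolite peak area fraction versus no-inhibitor control.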

Cytochrome P450 1A2 = biological target: T3, Cytochrome P450 1A2 (Homo sapiens, UniProt P05177); experiment: Inhibition of CYP1A2 in human liver microsomes; format: ADME, Microsome
T3 sequence (P05177 whole entry): T1 sequence (P05177 whole entry)

CYP2C19, sequence (P33261 whole entry): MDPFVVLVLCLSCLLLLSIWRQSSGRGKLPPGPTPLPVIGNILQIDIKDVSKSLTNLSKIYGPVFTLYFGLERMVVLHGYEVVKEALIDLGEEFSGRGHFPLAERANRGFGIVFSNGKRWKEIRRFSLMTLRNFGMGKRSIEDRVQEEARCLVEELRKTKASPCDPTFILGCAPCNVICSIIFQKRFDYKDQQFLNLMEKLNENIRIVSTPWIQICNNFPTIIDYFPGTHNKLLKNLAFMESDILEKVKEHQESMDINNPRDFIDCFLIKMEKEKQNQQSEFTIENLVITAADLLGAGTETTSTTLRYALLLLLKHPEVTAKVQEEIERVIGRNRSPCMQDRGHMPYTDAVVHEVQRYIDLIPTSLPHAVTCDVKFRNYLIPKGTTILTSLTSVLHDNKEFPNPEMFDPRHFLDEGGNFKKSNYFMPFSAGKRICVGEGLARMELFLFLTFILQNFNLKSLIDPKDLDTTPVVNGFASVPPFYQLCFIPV
CYP2C9, sequence (P11712 whole entry): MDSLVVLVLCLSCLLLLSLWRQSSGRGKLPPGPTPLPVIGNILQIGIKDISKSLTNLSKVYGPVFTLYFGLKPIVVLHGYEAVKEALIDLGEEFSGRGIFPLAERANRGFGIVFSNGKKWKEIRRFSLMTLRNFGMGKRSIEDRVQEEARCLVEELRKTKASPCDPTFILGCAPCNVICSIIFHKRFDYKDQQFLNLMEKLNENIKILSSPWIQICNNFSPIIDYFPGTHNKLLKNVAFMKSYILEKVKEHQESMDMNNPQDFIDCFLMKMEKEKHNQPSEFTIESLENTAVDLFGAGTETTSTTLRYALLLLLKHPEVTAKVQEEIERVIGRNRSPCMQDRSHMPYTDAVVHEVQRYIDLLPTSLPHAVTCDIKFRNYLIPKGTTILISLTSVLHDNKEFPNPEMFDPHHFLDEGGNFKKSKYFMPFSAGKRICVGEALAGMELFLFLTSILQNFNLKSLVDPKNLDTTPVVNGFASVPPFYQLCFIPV
CYP3A4, sequence (P08684 whole entry): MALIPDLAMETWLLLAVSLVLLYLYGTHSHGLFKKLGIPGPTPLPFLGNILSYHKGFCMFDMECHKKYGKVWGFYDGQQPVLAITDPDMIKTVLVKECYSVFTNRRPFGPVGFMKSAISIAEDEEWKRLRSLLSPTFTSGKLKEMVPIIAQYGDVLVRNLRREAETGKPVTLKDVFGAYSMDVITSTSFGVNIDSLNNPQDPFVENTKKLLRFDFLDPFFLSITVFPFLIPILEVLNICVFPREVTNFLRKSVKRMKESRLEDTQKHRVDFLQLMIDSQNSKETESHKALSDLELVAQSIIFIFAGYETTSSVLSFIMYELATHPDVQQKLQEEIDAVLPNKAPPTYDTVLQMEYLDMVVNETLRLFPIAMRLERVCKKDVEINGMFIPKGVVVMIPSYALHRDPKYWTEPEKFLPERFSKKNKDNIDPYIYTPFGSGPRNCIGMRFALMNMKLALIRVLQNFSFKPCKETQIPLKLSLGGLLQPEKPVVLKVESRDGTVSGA
CYP2D6, sequence (P10635 whole entry): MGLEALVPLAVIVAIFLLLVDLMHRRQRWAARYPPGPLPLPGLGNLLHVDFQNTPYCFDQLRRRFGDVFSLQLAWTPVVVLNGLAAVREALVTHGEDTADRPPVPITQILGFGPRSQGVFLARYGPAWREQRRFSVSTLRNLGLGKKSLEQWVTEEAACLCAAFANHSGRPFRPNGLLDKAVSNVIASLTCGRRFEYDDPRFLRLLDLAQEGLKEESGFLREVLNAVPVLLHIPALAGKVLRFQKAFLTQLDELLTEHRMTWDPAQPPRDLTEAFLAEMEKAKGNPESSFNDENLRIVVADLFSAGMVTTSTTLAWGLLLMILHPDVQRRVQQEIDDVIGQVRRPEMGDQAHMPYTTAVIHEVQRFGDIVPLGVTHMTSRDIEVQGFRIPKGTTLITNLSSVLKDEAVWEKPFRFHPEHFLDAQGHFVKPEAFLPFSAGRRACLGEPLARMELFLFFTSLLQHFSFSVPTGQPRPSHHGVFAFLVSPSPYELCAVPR
Cytochrome P450 2C19, sequence (P33261 whole entry): as the sequence (P33261 whole entry) above
Cytochrome P450 2C9, sequence (P11712 whole entry): as the sequence (P11712 whole entry) above
Cytochrome P450 3A4, sequence (P08684 whole entry): as the sequence (P08684 whole entry) above
Cytochrome P450 2D6, sequence (P10635 whole entry): as the sequence (P10635 whole entry) above

SMILES: CC(C)(C(=O)O)C(c1ccc(Nc2ccccc2)cc1)n1ccnc1 (stereo not drawn)
- IC50 (Cytochrome P450 26A1): > 1000 nM

SMILES: CNC(=O)C(C)(C)C(c1ccc(Nc2ccccc2)cc1)n1ccnc1 (stereo not drawn)
- IC50 (Cytochrome P450 26A1): 200 nM

SMILES: CCNC(=O)C(C)(C)C(c1ccc(Nc2ccccc2)cc1)n1ccnc1 (stereo not drawn)
- IC50 (Cytochrome P450 26A1): 250 nM

SMILES: CNC(=O)C(C)(C)C(c1ccc(Nc2ccc(OC)cc2)cc1)n1ccnc1 (stereo not drawn)
- IC50 (Cytochrome P450 26A1): > 1000 nM

SMILES: CNC(=O)C(C)(C)C(c1ccc(Nc2ccc(Cl)cc2)cc1)n1ccnc1 (stereo not drawn)
- IC50 (Cytochrome P450 26A1): 1000 nM

SMILES: C[C@H]([C@@H](c1ccc(Nc2nc3ccccc3s2)cc1)n1cncn1)N(C)C
- inhibition at 0.4 µM (CYP2C9): 3%
- inhibition at 0.4 µM (CYP3A4): 83%
- inhibition at 0.4 µM (CYP2D6): 27%
- inhibition at 0.4 µM (CYP1A2): 6%
- inhibition at 0.4 µM (CYP2C19): 17%

Now from value to compound, other results behind:

- inhibition at 0.4 µM (CYP2C9): 19%
- IC50 (Cytochrome P450 2C19): 4200 nM
- IC50 (Cytochrome P450 2C9): 9100 nM
- inhibition at 0.4 µM (CYP3A4): 47%
- IC50 (Cytochrome P450 3A4): 200 nM
- inhibition at 0.4 µM (CYP2D6): 13%
- inhibition at 0.4 µM (CYP1A2): 10%
- inhibition at 0.4 µM (CYP2C19): 19%
- IC50 (Cytochrome P450 2D6): 1300 nM
- IC50 (Cytochrome P450 26A1): 13 nM
- IC50 (Cytochrome P450 1A2): 8500 nM
SMILES: COC(=O)C(C)(C)C(c1ccc(Nc2ccccc2)cc1)n1cncn1 (stereo not drawn)
- Ratio IC50 [1]: >100
- Ratio IC50 [2]: >100
- Ratio IC50 [3]: >100
- Ratio IC50 [4]: 15

- IC50 (Cytochrome P450 26A1): 95 nM
SMILES: COC(=O)C(C)(C)C(c1ccc(Nc2ccc(C(C)=O)cc2)cc1)n1cncn1 (stereo not drawn)

- IC50 (Cytochrome P450 26A1): 85 nM
SMILES: CC(C)(C(=O)O)C(c1ccc(Nc2ccc(C(=O)O)cc2)cc1)n1cncn1 (stereo not drawn)

- IC50 (Cytochrome P450 26A1): 1000 nM
SMILES: CNC(=O)C(C)(C)C(c1ccc(Nc2ccccc2)cc1)n1cncn1 (stereo not drawn)

— ChEMBL document CHEMBL2203049, “Novel retinoic acid 4-hydroxylase (CYP26) inhibitors based on a 3-(1H-imidazol- and triazol-1-yl)-2,2-dimethyl-3-(4-(phenylamino)phenyl)propyl scaffold” (Bioorg Med Chem, 2012)
